Source: ChEMBL document CHEMBL3244308, “Potential antitumor agents. 22. Latentiated congeners of the 4'-(9-acridinylamino)methanesulfonanilides” (J Med Chem, 1977)

Legend:
L1210 [1] = test: Antitumor activity against mouse L1210 cells intraperitoneally xenografted in ip dosed C3H/DBA2 F1 hybrid mouse assessed as increase in host lifespan administered daily for 5 days starting 24 hrs post-tumor implantation; type: functional
Method in brief: (§1)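 10⁵ L1210 cells implanted ip into 18.5-22.5-g C3H/DBA2 F1 mice. Daily ip treatment for 5 days from 24 h after implant, as water-soluble salts (methanesulfonate or hydrochloride) or as homogenized suspensions in aqueous methylcellulose. Groups of six mice. Read-out is increase in life span (T/C% − 100) at the optimum dose (maximal life-span increase, mg/kg/day); 50-day survivors counted.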

L1210 [2] = test: Antitumor activity against mouse L1210 cells subcutaneously xenografted in ip dosed C3H/DBA2 F1 hybrid mouse assessed as increase in host lifespan administered daily for 5 days starting 24 hrs post-tumor implantation; type: functional
Method in brief: as §1, with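 “implanted sc above the right axilla” for “implanted ip”, “ip dosing” for “ip treatment”, “salts” for “salts (methanesulfonate or hydrochloride)”, “mice. Increase” for “mice. Read-out is increase”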

Mus musculus = test: Toxicity in ip dosed mouse assessed as optimum dose that providing maximum increase in life span administered qd for 1 to 5 days; type: organism-based; conditions: in vivo
Method in brief: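 Mice were C3H/DBA2 F1 hybrids weighing 18.5-22.5 g. L1210 cells (10^5) were implanted ip or sc above the right axilla. Daily ip treatment began 24 h later and continued for 5 days (dq 1-5), given in water or as a homogenized suspension in aqueous methylcellulose. The optimum dose (mg/kg/day) is the one giving maximum life-span increase (T/C% - 100). Groups were six mice; 50-day survivors were counted.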

[3] = Lipophilic-hydrophilic balance, Rm of the compound by reversed-phase partition chromatography; type: physicochemical

SMILES | ILS (L1210 [1]) | ILS (L1210 [2]) | Activity (Mus musculus) | Rm [3]
CCN(CC)/N=N/c1ccc2c(Nc3ccc(NS(C)(=O)=O)cc3)c3ccccc3nc2c1.CS(=O)(=O)O | 96% | 28% | 25 mg/kg | 
CCCCCCCC(=O)N(c1ccc(Nc2c3ccccc3nc3cc(N)ccc23)cc1)S(C)(=O)=O.Cl | 119% |  | 2.5 mg/kg | 0.57
COc1cc(N(C(C)=O)S(C)(=O)=O)ccc1Nc1c2ccccc2nc2ccccc12.Cl | 70% | 33% | 6 mg/kg | 0.05
CCCC(=O)N(c1ccc(Nc2c3ccccc3nc3c(C)cccc23)c(OC)c1)S(C)(=O)=O | 52% |  | 75 mg/kg | 0.53
CCCCCC(=O)N(c1ccc(Nc2c3ccccc3nc3cc(N)ccc23)cc1)S(C)(=O)=O.Cl | 46% |  | 2 mg/kg | 0.43
CCCCCCC(=O)N(c1ccc(Nc2c3ccccc3nc3cc(N)ccc23)cc1)S(C)(=O)=O.Cl | 31% |  | 2 mg/kg | 0.51
CCCCC(=O)N(c1ccc(Nc2c3ccccc3nc3cc([N+](=O)[O-])ccc23)cc1)S(C)(=O)=O | 91% | 57% | 26 mg/kg | 0.32
CCCOC(=O)CCC(=O)N(c1ccc(Nc2c3ccccc3nc3c(C)cccc23)c(OC)c1)S(C)(=O)=O |  |  | 75 mg/kg | 0.75
CC(=O)Nc1ccc2c(Nc3ccc(N(C(=O)C(C)C)S(C)(=O)=O)cc3)c3ccccc3nc2c1.Cl | 93% | 57% | 50 mg/kg | 0.29
CC(=O)Nc1ccc2c(Nc3ccc(NS(C)(=O)=O)cc3)c3ccccc3nc2c1 | 114% | 33% | 13 mg/kg | -0.12
COc1cc(NS(C)(=O)=O)ccc1Nc1c2ccccc2nc2ccccc12 [AMSACRINE] | 114% | 27% | 6.7 mg/kg | 0.18
Br.CCCCCCC(=O)N(c1ccc(Nc2c3ccccc3nc3ccccc23)cc1)S(C)(=O)=O | 61% | 27% | 150 mg/kg | 0.54
CCC(=O)N(c1ccc(Nc2c3ccccc3nc3cc([N+](=O)[O-])ccc23)cc1)S(C)(=O)=O | 162% | 57% | 50 mg/kg | 0.13
CS(=O)(=O)Nc1ccc(Nc2c3ccccc3nc3cc(N)ccc23)cc1 | 81% |  | 2.5 mg/kg | -0.17
COc1cc(NS(C)(=O)=O)ccc1Nc1c2ccccc2nc2c(C)cccc12 | 111% | 47% | 6 mg/kg | 0.11
CC(C)(C)C(=O)N(c1ccc(Nc2c3ccccc3nc3ccccc23)cc1)S(C)(=O)=O.Cl | 47% |  | 250 mg/kg | 0.31
CN(C)/N=N/c1ccc2c(Nc3ccc(NS(C)(=O)=O)cc3)c3ccccc3nc2c1.Cl | 110% | 38% | 8 mg/kg | 0.22
CCC(C)C(=O)N(c1ccc(Nc2c3ccccc3nc3cc(NC(C)=O)ccc23)cc1)S(C)(=O)=O.Cl (configuration not stated) | 68% | 31% | 50 mg/kg | 0.38
CC(=O)Nc1ccc2c(Nc3ccc(N(C(C)=O)S(C)(=O)=O)cc3)c3ccccc3nc2c1.Cl | 118% | 43% | 28 mg/kg | -0.19
Br.CCCCCCCCCC(=O)N(c1ccc(Nc2c3ccccc3nc3cc(NC(C)=O)ccc23)cc1)S(C)(=O)=O | 98% | 65% | 50 mg/kg | 0.76

SMILES | ILS (L1210 [1]) | ILS (L1210 [2]) | Activity (Mus musculus) | Rm [3]
CCCCCCC(=O)N(c1ccc(Nc2c3ccccc3nc3cc([N+](=O)[O-])ccc23)cc1)S(C)(=O)=O | 48% | 41% | 9 mg/kg | 0.5
CCN(CC)/N=N/c1ccc2c(Nc3ccc(NS(C)(=O)=O)cc3)c3ccccc3nc2c1 |  |  |  | 0.49
COc1cc(N(C(C)=O)S(C)(=O)=O)ccc1Nc1c2ccccc2nc2c(C)cccc12 | 38% |  | 7.5 mg/kg | 0.24
CCCN(C)/N=N/c1ccc2c(Nc3ccc(NS(C)(=O)=O)cc3OC)c3ccccc3nc2c1.CS(=O)(=O)O | 100% | 59% | 15 mg/kg | 0.65
CCOC(=O)CCC(=O)N(c1ccc(Nc2c3ccccc3nc3c(C)cccc23)c(OC)c1)S(C)(=O)=O.CS(=O)(=O)O | 40% |  | 13.3 mg/kg | 
CCC(=O)N(c1ccc(Nc2c3ccccc3nc3c(C)cccc23)c(OC)c1)S(C)(=O)=O | 31% |  | 25 mg/kg | 0.37
CCCC(=O)N(c1ccc(Nc2c3ccccc3nc3ccccc23)cc1)S(C)(=O)=O.Cl | 31% |  | 400 mg/kg | 0.28
CCCC(=O)N(c1ccc(Nc2c3ccccc3nc3cc([N+](=O)[O-])ccc23)cc1)S(C)(=O)=O | 52% |  | 50 mg/kg | 0.27
CCCCCC(=O)N(c1ccc(Nc2c3ccccc3nc3c(C)cccc23)c(OC)c1)S(C)(=O)=O | 39% |  | 66 mg/kg | 0.79
Br.CCC(=O)N(c1ccc(Nc2c3ccccc3nc3cc(N)ccc23)cc1)S(C)(=O)=O | 49% |  | 2 mg/kg | -0.04
CCCCCC(=O)N(c1ccc(Nc2c3ccccc3nc3ccccc23)cc1)S(C)(=O)=O.Cl | 41% |  | 150 mg/kg | 0.45
CCOC(=O)CCC(=O)N(c1ccc(Nc2c3ccccc3nc3c(C)cccc23)c(OC)c1)S(C)(=O)=O | 43% |  | 18 mg/kg | 0.62
CCCCC(=O)N(c1ccc(Nc2c3ccccc3nc3cc(N)ccc23)cc1)S(C)(=O)=O.Cl | 61% |  | 1 mg/kg | 0.31
CCCCCCCCC(=O)N(c1ccc(Nc2c3ccccc3nc3cc(N)ccc23)cc1)S(C)(=O)=O.Cl | 64% |  | 2.5 mg/kg | 0.59
CCCC(=O)N(c1ccc(Nc2c3ccccc3nc3cc(N)ccc23)cc1)S(C)(=O)=O.Cl | 53% |  | 1 mg/kg | 0.13
CCCCCCCC(=O)N(c1ccc(Nc2c3ccccc3nc3ccccc23)cc1)S(C)(=O)=O.Cl | 41% |  | 400 mg/kg | 0.68
CC(=O)N(c1ccc(Nc2c3ccccc3nc3cc(N)ccc23)cc1)S(C)(=O)=O.Cl | 74% |  | 2 mg/kg | -0.22
CCCCC(=O)N(c1ccc(Nc2c3ccccc3nc3c(C)cccc23)c(OC)c1)S(C)(=O)=O | 50% |  | 250 mg/kg | 0.66
CCCCCCCCC(=O)N(c1ccc(Nc2c3ccccc3nc3ccccc23)cc1)S(C)(=O)=O.Cl | 31% |  | 400 mg/kg | 0.74
